Test results published in ChEMBL document CHEMBL3526146, “In vitro and in vivo metabolism and pharmacokinetics of BMS-562086, a potent and orally bioavailable corticotropin-releasing factor-1 receptor antagonist” (Drug Metab Dispos, 2012).

What was measured:
Hepatocyte [1] = assay: Detection of compound level in human cryopreserved hepatocytes treated with 25 uM of BMS-562086 after 3 hrs by HPLC analysis; type: ADME, cell-based
Summary of the method: (§1)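 Mouse, rat, dog, monkey and human hepatocytes (trypan blue viability checked) at 1.0×10^6 cells/ml in Krebs-Henseleit buffer were incubated with 25 µM compound, in duplicate. Conditions were 37°C, 95/5 O2/CO2, orbital shaking, 3 h. 7-Ethoxycoumarin and 7-hydroxycoumarin (100 µM) served as positive controls, with a cell-free negative control. Reactions were quenched with ice-cold acetonitrile, then sonicated and centrifuged; supernatants were analysed by LC/MS/MS.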

Hepatocyte [2] = assay: Detection of compound level in mouse hepatocytes treated with 25 uM of BMS-562086 after 3 hrs by HPLC analysis; type: ADME, cell-based; summary of the method: as §1
Hepatocyte [3] = assay: Detection of compound level in rat hepatocytes treated with 25 uM of BMS-562086 after 3 hrs by HPLC analysis; type: ADME, cell-based; summary of the method: as §1
[4] = Detection of compound level in cynomolgus monkey cryopreserved hepatocytes treated with 25 uM of BMS-562086 after 3 hrs by HPLC analysis; type: ADME, cell-based, Macaca fascicularis, Hepatocyte; summary of the method: as §1
[5] = Detection of compound level in beagle dog hepatocytes treated with 25 uM of BMS-562086 after 3 hrs by HPLC analysis; type: ADME, cell-based, Canis lupus familiaris, Hepatocyte; summary of the method: as §1
[6] = Apparent permeability from apical to basolateral side in human Caco2 cells; type: ADME, cell-based; details: Caco-2
Summary of the method: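 Caco-2 cells (passage 50-60) were seeded at 60,000 cells/cm2 on polycarbonate Transwells and cultured 21-25 days. Transport buffer was HBSS with 2% DMA, pH 7.4. Compound was applied apically at 25 µM at 37°C. Only monolayers with TEER 400-500 Ω cm2 at start and end were used, with mannitol as an integrity probe. Papp = (dQ/dt)/(A×C0).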

Drug metabolism (Hepatocyte [1])	Drug metabolism (Hepatocyte [2])	Drug metabolism (Hepatocyte [3])	Drug metabolism [4]	Drug metabolism [5]	Papp A→B [6]	SMILES
metabolite_detected	metabolite_detected	metabolite_detected	metabolite_detected	metabolite_detected	–	CCOc1ccc2ccc(=O)oc2c1
–	–	–	–	–	0.21 ×10⁻⁶ cm/s	OC[C@@H](O)[C@@H](O)[C@H](O)[C@H](O)CO [MANNITOL]
metabolite_detected	metabolite_detected	metabolite_detected	metabolite_detected	metabolite_detected	–	O=c1ccc2ccc(O)cc2o1 [UMBELLIFERONE]
